In brackets after ≈: the same amount, converted by molar mass.
What was measured:
Type in all cases: functional
[1] = system: Staphylococcus epidermidis; assay: Antibacterial activity against methicillin-resistant Staphylococcus epidermidis 09-3 after 18 to 24 hrs by twofold serial dilution method
Summary of the method: (§1)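 Standard twofold serial agar dilution method on agar media for MIC determination. Screened against representative Gram-positive and Gram-negative strains. Levofloxacin and GMFX served as control drugs.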

[2] = system: Pseudomonas aeruginosa; assay: Antibacterial activity against Pseudomonas aeruginosa 09-33 after 18 to 24 hrs by twofold serial dilution method
Summary of the method: (§2)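 MIC determined by the standard twofold serial dilution method on agar media, screening against Gram-positive and Gram-negative strains. Levofloxacin and gemifloxacin were run alongside as reference drugs.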

[3] = system: Escherichia coli; assay: Antibacterial activity against Escherichia coli ATCC 25922 after 18 to 24 hrs by twofold serial dilution method; summary of the method: as §2
[4] = system: Enterococcus faecium; assay: Antibacterial activity against Enterococcus faecium 08-2 after 18 to 24 hrs by twofold serial dilution method; summary of the method: as §2
[5] = system: Pseudomonas aeruginosa; assay: Antibacterial activity against Pseudomonas aeruginosa ATCC 27853 after 18 to 24 hrs by twofold serial dilution method; summary of the method: as §2
[6] = system: Pseudomonas aeruginosa; assay: Antibacterial activity against Pseudomonas aeruginosa 09-32 after 18 to 24 hrs by twofold serial dilution method; summary of the method: as §2
[7] = system: Staphylococcus aureus; assay: Antibacterial activity against Staphylococcus aureus ATCC […] after 18 to 24 hrs by twofold serial dilution method; summary of the method: as §2
[8] = system: Staphylococcus epidermidis; assay: Antibacterial activity against methicillin-resistant Staphylococcus epidermidis 09-2 after 18 to 24 hrs by twofold serial dilution method; summary of the method: as §1
[9] = system: Klebsiella pneumoniae; assay: Antibacterial activity against Klebsiella pneumoniae 09-22 after 18 to 24 hrs by twofold serial dilution method; summary of the method: as §2
[10] = system: Staphylococcus epidermidis; assay: Antibacterial activity against methicillin-sensitive Staphylococcus epidermidis 09-3 after 18 to 24 hrs by twofold serial dilution method; summary of the method: as §1
[11] = system: Pseudomonas aeruginosa; assay: Antibacterial activity against Pseudomonas aeruginosa 09-35 after 18 to 24 hrs by twofold serial dilution method; summary of the method: as §2
[12] = system: Staphylococcus epidermidis; assay: Antibacterial activity against methicillin-resistant Staphylococcus epidermidis 09-4 after 18 to 24 hrs by twofold serial dilution method; summary of the method: as §1
[13] = system: Staphylococcus aureus; assay: Antibacterial activity against methicillin-sensitive Staphylococcus aureus 08-2 after 18 to 24 hrs by twofold serial dilution method; summary of the method: as §1
[14] = system: Escherichia coli; assay: Antibacterial activity against Escherichia coli 08-22 after 18 to 24 hrs by twofold serial dilution method; summary of the method: as §2
[15] = system: Streptococcus pneumoniae; assay: Antibacterial activity against Streptococcus pneumoniae 08-4 after 18 to 24 hrs by twofold serial dilution method; summary of the method: as §2
[16] = system: Staphylococcus epidermidis; assay: Antibacterial activity against methicillin-sensitive Staphylococcus epidermidis 09-6 after 18 to 24 hrs by twofold serial dilution method; summary of the method: as §1
[17] = system: Klebsiella pneumoniae; assay: Antibacterial activity against Klebsiella pneumoniae 09-21 after 18 to 24 hrs by twofold serial dilution method; summary of the method: as §2
[18] = system: Enterococcus faecalis; assay: Antibacterial activity against Enterococcus faecalis 08-10 after 18 to 24 hrs by twofold serial dilution method; summary of the method: as §2
[19] = system: Enterococcus faecalis; assay: Antibacterial activity against Enterococcus faecalis 08-12 after 18 to 24 hrs by twofold serial dilution method; summary of the method: as §2
[20] = system: Streptococcus pneumoniae; assay: Antibacterial activity against Streptococcus pneumoniae 08-2 after 18 to 24 hrs by twofold serial dilution method; summary of the method: as §2
[21] = system: Escherichia coli; assay: Antibacterial activity against Escherichia coli 08-21 after 18 to 24 hrs by twofold serial dilution method; summary of the method: as §2
[22] = system: Enterococcus faecium; assay: Antibacterial activity against Enterococcus faecium 08-7 after 18 to 24 hrs by twofold serial dilution method; summary of the method: as §2
[23] = system: Klebsiella pneumoniae; assay: Antibacterial activity against Klebsiella pneumoniae 09-23 after 18 to 24 hrs by twofold serial dilution method; summary of the method: as §2
[24] = system: Staphylococcus aureus; assay: Antibacterial activity against methicillin-resistant Staphylococcus aureus 08-1 after 18 to 24 hrs by twofold serial dilution method; summary of the method: as §1
[25] = system: Pseudomonas aeruginosa; assay: Antibacterial activity against Pseudomonas aeruginosa 09-34 after 18 to 24 hrs by twofold serial dilution method; summary of the method: as §2

| SMILES | MIC [1] [µg/mL] | MIC [2] [µg/mL] | MIC [3] [µg/mL] | MIC [4] [µg/mL] | MIC [5] [µg/mL] | MIC [6] [µg/mL] | MIC [7] [µg/mL] | MIC [8] [µg/mL] | MIC [9] [µg/mL] | MIC [10] [µg/mL] | MIC [11] [µg/mL] | MIC [12] [µg/mL] | MIC [13] [µg/mL] | MIC [14] [µg/mL] | MIC [15] [µg/mL] | MIC [16] [µg/mL] | MIC [17] [µg/mL] | MIC [18] [µg/mL] | MIC [19] [µg/mL] | MIC [20] [µg/mL] | further results |
| --- | --- | --- | --- | --- | --- | --- | --- | --- | --- | --- | --- | --- | --- | --- | --- | --- | --- | --- | --- | --- | --- |
| CO/N=C1\CN(c2nc3c(cc2F)c(=O)c(C(=O)O)cn3-c2ccc(F)cc2F)CC1/C(N)=N\OC (stereo not given) | 0.25 (≈ 0.496 µM) | > 128 | 128 (≈ 254 µM) | > 128 | 128 (≈ 254 µM) | 128 (≈ 254 µM) | 0.5 (≈ 0.991 µM) | 0.5 (≈ 0.991 µM) | 1 (≈ 1.98 µM) | 0.5 (≈ 0.991 µM) | 128 (≈ 254 µM) | 0.25 (≈ 0.496 µM) | 0.25 (≈ 0.496 µM) | > 128 | 0.25 (≈ 0.496 µM) | 0.25 (≈ 0.496 µM) | > 128 | > 128 | > 128 | 16 (≈ 31.7 µM) | MIC [21]: > 128 µg/mL; MIC [22]: > 128 µg/mL; MIC [23]: > 128 µg/mL; MIC [24]: 0.25 µg/mL (≈ 0.496 µM); MIC [25]: > 128 µg/mL |
| CCO/N=C1\CN(c2c(F)cc3c(=O)c(C(=O)O)cn(C4CC4)c3c2OC)CC1/C(N)=N\OCC (stereo not given) | 1 (≈ 2.04 µM) | 64 (≈ 131 µM) | 16 (≈ 32.7 µM) | 64 (≈ 131 µM) | 16 (≈ 32.7 µM) | 64 (≈ 131 µM) | 0.5 (≈ 1.02 µM) | 0.5 (≈ 1.02 µM) | 32 (≈ 65.4 µM) | 0.5 (≈ 1.02 µM) | 64 (≈ 131 µM) | 1 (≈ 2.04 µM) | 64 (≈ 131 µM) | 64 (≈ 131 µM) | 1 (≈ 2.04 µM) | 0.5 (≈ 1.02 µM) | 64 (≈ 131 µM) | 64 (≈ 131 µM) | 64 (≈ 131 µM) | 64 (≈ 131 µM) | MIC [21]: 64 µg/mL (≈ 131 µM); MIC [22]: 64 µg/mL (≈ 131 µM); MIC [23]: 64 µg/mL (≈ 131 µM); MIC [24]: 64 µg/mL (≈ 131 µM); MIC [25]: 64 µg/mL (≈ 131 µM) |
| CO/N=C1\CN(c2c(F)cc3c(=O)c(C(=O)O)cn(C4CC4)c3c2OC(F)F)CC1/C(N)=N\O (stereo not given) | 0.25 (≈ 0.517 µM) | > 128 | 128 (≈ 265 µM) | > 128 | 128 (≈ 265 µM) | > 128 | 0.125 (≈ 0.259 µM) | 4 (≈ 8.27 µM) | 64 (≈ 132 µM) | 0.25 (≈ 0.517 µM) | > 128 | 0.5 (≈ 1.03 µM) | 0.25 (≈ 0.517 µM) | > 128 | 4 (≈ 8.27 µM) | 0.25 (≈ 0.517 µM) | > 128 | > 128 | > 128 | 4 (≈ 8.27 µM) | MIC [21]: > 128 µg/mL; MIC [22]: > 128 µg/mL; MIC [23]: > 128 µg/mL; MIC [24]: 0.125 µg/mL (≈ 0.259 µM); MIC [25]: > 128 µg/mL |
| CO/N=C1\CN(c2c(F)cc3c(=O)c(C(=O)O)cn(CCF)c3c2F)CC1/C(N)=N\OC (stereo not given) | 0.125 (≈ 0.274 µM) | > 128 | 128 (≈ 281 µM) | > 128 | 32 (≈ 70.3 µM) | 64 (≈ 141 µM) | 0.125 (≈ 0.274 µM) | 2 (≈ 4.39 µM) | 4 (≈ 8.78 µM) | 0.25 (≈ 0.549 µM) | 64 (≈ 141 µM) | 0.125 (≈ 0.274 µM) | 0.25 (≈ 0.549 µM) | > 128 | 2 (≈ 4.39 µM) | 0.25 (≈ 0.549 µM) | > 128 | 64 (≈ 141 µM) | > 128 | 4 (≈ 8.78 µM) | MIC [21]: > 128 µg/mL; MIC [22]: > 128 µg/mL; MIC [23]: > 128 µg/mL; MIC [24]: 0.125 µg/mL (≈ 0.274 µM); MIC [25]: > 128 µg/mL |
